Measurements of several laboratories.
Compare with care: the assays were run in different laboratories.
Target: Serine/threonine-protein kinase PAK 1 (PAK1, Homo sapiens, UniProt Q13153)

| SMILES | effect on | action | method | concentration | endpoint | value |
| --- | --- | --- | --- | --- | --- | --- |
| C1=C/COCc2cc(ccc2OCCN2CCCC2)Nc2nccc(n2)-c2cccc(c2)COC/1 | binding |  |  | 0.1 µM | remaining binding | 100% |
| COc1ccc2oc(-c3ccc4nc(N)oc4c3)c/c(=N\c3ccccc3NC(=O)CCN)c2c1 | binding |  |  | 1 µM | remaining binding | 104% |
| CC#CC(=O)N1CCC[C@H]1c1nc(-c2ccc(C(=O)Nc3ccccn3)cc2)c2c(N)nccn12 | enzyme activity | inhibitor |  | 1 µM | inhibition | 1% |
| CCCCC(=O)Nc1ccc(-c2ccc3ncn(CCC)c(=O)c3c2)cn1 | binding |  | competition with immobilised ligand | 0.5 µM | remaining binding | 97% |
| C[C@H]1CC[C@H](n2c3cnccc3c3cnc(Nc4ccc5c(n4)CCN(C(=O)CO)C5)nc32)CC1 | cell-free assay |  |  | 1 µM | remaining signal | 100% |
| N#Cc1ccc(NC(=O)Nc2ccccc2)cc1 | cell-free assay |  | competition with immobilised ligand | 25 µM | remaining binding | 92% |
| COc1ccc2[nH]c3c4[nH]c5ccc(OC)cc5c4c4c(c3c2c1)C(=O)NC4=O | binding |  |  | 1 µM | remaining binding | 70% |
| C=CC(=O)N1CCC([C@@H]2CCNc3c(C(N)=O)c(-c4ccc(Oc5ccccc5)cc4)nn32)CC1 | enzyme activity | inhibitor |  | 1 µM | inhibition | 9% |
